Activity calls are given as the source filed them. No cut-off for these calls is given here.
Experiments:
[1] = system: Splenocyte; assay: (§1) Immunosuppressive activity in BALB/c mouse splenocytes assessed as inhibition of LPS-stimulated B-cell proliferation by measuring [3H]-thymidine uptake preincubated for 48 hrs followed by LPS stimulation and [3H]-thymidine addition for 8 hrs measured after 48 hrs by beta-scintillation counting analysis; format: functional, cell-based
Procedure, shortened: (§2)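 Female BALB/c splenocytes (5×10^5 cells), triplicate, with or without compound, stimulated with Con A 5 μg/ml (T cells) or LPS (E. coli 055:B5) 10 μg/ml (B cells). Culture 48 h at 37 °C, 5% CO2. Pulsed 8 h with 0.5 μCi/well [3H]thymidine, harvested to glass fiber filters, beta scintillation counted. IC50 from log(inhibitor) vs normalized response non-linear fit.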

[2] = Cytotoxicity against BALB/c mouse splenocytes after 48 hrs by CCK-8 assay; format: cell-based, Splenocyte
Procedure, shortened: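 Fresh female BALB/c splenocytes (1×10^6 cells), RBC-depleted with ammonium chloride, cultured in triplicate in RPMI 1640/10% FBS with penicillin/streptomycin at 37 °C, 5% CO2 for 48 h with or without compound (DMSO stock diluted in medium). CCK-8 added, 6-8 h further incubation, absorbance 450 nm (570 nm calibration). CC50 from log(inhibitor) vs normalized response non-linear fit.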

[3] = system: Splenocyte; assay: as §1, with “concanavalin A stimulated T-cell” for “LPS-stimulated B-cell”, “concanavalin A” for “LPS”; format: functional, cell-based; procedure, shortened: as §2
[4] = system: Splenocyte; assay: as §1, with “concanavalin A stimulated T-cell” for “LPS-stimulated B-cell”, “uptake at 50 uM” for “uptake”, “concanavalin A” for “LPS”; format: functional, cell-based
Procedure, shortened: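 Female BALB/c splenocytes (5×10^5 cells), triplicate, compound at 50 μM, Con A 5 μg/ml stimulation, 48 h at 37 °C, 5% CO2. Pulsed 8 h with 0.5 μCi/well [3H]thymidine, harvested to glass fiber filters, counted by beta scintillation.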

[5] = Immunosuppressive activity in BALB/c mouse CD19-positive B cells assessed as inhibition of anti-IgM/CD40 -induced decrease in IgD expression by measuring mean fluorescence intensity at 10 uM by allophycocyanin staining-based flow cytometric analysis (reference value: 5084); format: functional
[6] = Immunosuppressive activity in BALB/c mouse CD19-positive B cells assessed as inhibition of anti-IgM/CD40 -induced decrease in IgD expression by measuring mean fluorescence intensity at 3 uM by allophycocyanin staining-based flow cytometric analysis (reference value: 5084); format: functional
[7] = species: Mus musculus; assay: Immunosuppressive activity in BALB/c mouse CD4-positive T cells assessed as decrease in anti-CD3/CD28 stimulated IL-2 production at 1 to 10 uM after 24 hrs by ELISA; format: functional
Procedure, shortened: (§3)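 Purified splenic CD4+ T cells (negative selection, >98% pure) stimulated with anti-CD3 (5 μg/ml) plus anti-CD28 (2 μg/ml), with or without compound at 10, 3 and 1 μM, for 24 h. Supernatant IL-2 and IFN-γ measured by mouse ELISA kits.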

[8] = species: Mus musculus; assay: Immunosuppressive activity in BALB/c mouse CD4-positive T cells assessed as decrease in anti-CD3/CD28 stimulated IFN-gamma production at 1 to 10 uM after 24 hrs by ELISA; format: functional; procedure, shortened: as §3
[9] = Immunosuppressive activity in BALB/c mouse CD4-positive T cells assessed as anti-CD3/CD28 stimulated CD25 expression at 3 uM by phycoerythrin staining-based flow cytometric analysis (reference value: 52.5%); format: functional
Procedure, shortened: (§4)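 Purified splenic CD4+ T cells stimulated with anti-CD3 (5 μg/ml) plus anti-CD28 (2 μg/ml) with or without compound at 10, 3 or 1 μM. Cells washed in PBS, stained with fixable viability dye eFluor 780 for 30 min at 4 °C, Fc-blocked with anti-CD16/CD32, stained with PE-CD25. CD25+ percentage read by flow cytometry.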

[10] = Immunosuppressive activity in BALB/c mouse CD19-positive B cells assessed as inhibition of anti-IgM/CD40 -induced decrease in IgD expression by measuring mean fluorescence intensity at 1 uM by allophycocyanin staining-based flow cytometric analysis (reference value: 5084); format: functional
[11] = species: Mus musculus; assay: Immunosuppressive activity in BALB/c mouse CD19-positive B cells assessed as decrease in anti-IgM/CD40 stimulated IL-6 levels at 1 to 10 uM after 24 hrs by ELISA; format: functional
Procedure, shortened: (§5)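 Purified splenic CD19+ B cells (negative selection, >98% pure) stimulated with F(ab')2 anti-IgM (10 μg/ml) plus anti-CD40 (1 μg/ml), with or without compound at 10, 3 and 1 μM, 24 h. Supernatant IL-6 and IL-10 measured by mouse ELISA kits.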

[12] = Immunosuppressive activity in BALB/c mouse CD4-positive T cells assessed as anti-CD3/CD28 stimulated CD25 expression at 1 uM by phycoerythrin staining-based flow cytometric analysis (reference value: 52.5%); format: functional; procedure, shortened: as §4
[13] = species: Mus musculus; assay: Immunosuppressive activity in BALB/c mouse CD4-positive T cells assessed as inhibition of anti-CD3/CD28 stimulated cell proliferation at 1 to 10 uM after 48 hrs by [3H]-thymidine uptake assay; format: functional
Procedure, shortened: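 CD4+ T cells isolated from BALB/c spleen by immunomagnetic negative selection (purity >98%). 4×10^5 cells/well on plate-coated anti-CD3 (5 μg/ml) plus anti-CD28 (2 μg/ml), with or without compound at 10, 3 and 1 μM, for 48 h. Proliferation read by 0.5 μCi/well [3H]thymidine pulse.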

[14] = Immunosuppressive activity in BALB/c mouse CD4-positive T cells assessed as anti-CD3/CD28 stimulated CD25 expression at 10 uM by phycoerythrin staining-based flow cytometric analysis (reference value: 52.5%); format: functional; procedure, shortened: as §4
[15] = species: Mus musculus; assay: Immunosuppressive activity in BALB/c mouse CD19-positive B cells assessed as inhibition of anti-IgM/CD40 stimulated cell proliferation at 1 to 10 uM after 48 hrs by [3H]-thymidine uptake assay; format: functional
Procedure, shortened: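 CD19+ B cells purified from BALB/c spleen by negative selection (purity >98%). Stimulated with F(ab')2 anti-mouse IgM (10 μg/ml) plus hamster anti-mouse CD40 (1 μg/ml), with or without compound at 10, 3 and 1 μM, 48 h. Proliferation by 0.5 μCi/well [3H]thymidine pulse.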

[16] = species: Mus musculus; assay: Immunosuppressive activity in BALB/c mouse CD19-positive B cells assessed as increase in anti-IgM/CD40 stimulated IL-10 levels at 1 to 10 uM after 24 hrs by ELISA; format: functional; procedure, shortened: as §5

Structure (SMILES) | IC50 [1] [µM] | CC50 at 48 h [2] [µM] | IC50 [3] [µM] | also measured
COc1cc(OC)cc(-c2nc(Cc3c[nH]c4ccccc34)no2)c1 | 13.9 | > 50 | > 50 | 
c1ccc(-c2noc(Cc3c[nH]c4ccccc34)n2)cc1 | > 50 | > 50 | > 50 | 
N=C(N)NCCCCNc1noc(Cc2c[nH]c3ccccc23)n1 |  |  |  | inhibition [4]: inactive
COc1ccc(OC)c(-c2nc(Cc3c[nH]c4ccccc34)no2)c1 | 8.4 | > 50 | > 50 | 
CCCCc1ccc(-c2nc(Cc3c[nH]c4ccccc34)no2)cc1 | 9.8 | 8.2 | 11.2 | 
COc1cc(-c2noc(C34CCC(NC(=O)OC(C)(C)C)(CC3)CC4)n2)cc(OC)c1OC | 3.6 | 12.7 | 2.5 | 
COc1cc(/C(N)=N/OC(=O)Cc2c[nH]c3ccccc23)cc(OC)c1OC | 10.4 | 37.3 | 19.5 | 
COc1ccc(-c2nc(Cc3c[nH]c4ccccc34)no2)c(OC)c1 | 4.7 | 9.3 | 8.6 | 
Fc1ccccc1-c1nc(Cc2c[nH]c3ccccc23)no1 | > 50 | > 50 | > 50 | 
Fc1ccc(-c2nc(Cc3c[nH]c4ccccc34)no2)c(C(F)(F)F)c1 | 9.7 | 40.6 | 15.7 | 
COc1cc(-c2noc(-c3cc(OC)c(OC)c(OC)c3)n2)cc(OC)c1OC | > 50 | > 50 | 5.5 | 
N=C(N)NCCCCCNc1noc(Cc2c[nH]c3ccccc23)n1 |  |  |  | inhibition [4]: inactive
O=[N+]([O-])c1ccc(-c2noc(Cc3c[nH]c4ccccc34)n2)cc1 | > 50 | > 50 | > 50 | 
CCCCCCc1ccc(-c2nc(-c3cc(OC)c(OC)c(OC)c3)no2)cc1 | 22.9 | 25 | 23.8 | 
COc1cc(-c2noc(C34CC5CC(CC(C5)C3)C4)n2)cc(OC)c1OC | 18.8 | 26.5 | 2.7 | 
COc1cc(-c2noc(-c3ccc(N)cc3)n2)cc(OC)c1OC | 1.7 | > 50 | 0.8 | Flu intensity [5]: 6995; Flu intensity [6]: 6866; Activity [7]: Active; Activity [8]: Active; Activity [9]: 38.3%; Flu intensity [10]: 5281; Activity [11]: Active; Activity [12]: 52.2%; inhibition [13]: Active; Activity [14]: 19%; Activity [15]: Active; Activity [16]: Active
COc1cc(-c2nc(Cc3c[nH]c4ccccc34)no2)cc(OC)c1OC | 3.1 | > 50 | 11 | Flu intensity [5]: 6814; Flu intensity [6]: 6134; Activity [7]: Active; Activity [8]: Active; Activity [9]: 48.6%; Flu intensity [10]: 5640; Activity [11]: Active; Activity [12]: 50.3%; inhibition [13]: Active; Activity [14]: 22%; Activity [15]: Active; Activity [16]: Active
COc1cccc(-c2nc(Cc3c[nH]c4ccccc34)no2)c1 | 11.1 | 18.4 | 18.5 | 

Structure (SMILES) | IC50 [1] [µM] | CC50 at 48 h [2] [µM] | IC50 [3] [µM] | also measured
N=C(N)NCCNc1noc(Cc2c[nH]c3ccccc23)n1 |  |  |  | inhibition [4]: inactive
COc1cc(-c2noc(-c3cccc(N)c3)n2)cc(OC)c1OC | 5.5 | 8.2 | 7 | 
COc1ccc(-c2nc(Cc3c[nH]c4ccccc34)no2)cc1 | > 50 | > 50 | > 50 | 
Fc1ccc(-c2noc(Cc3c[nH]c4ccccc34)n2)cc1 | 13.6 | 13.6 | 5.4 | 
CCCCc1ccc(-c2nc(-c3cc(OC)c(OC)c(OC)c3)no2)cc1 | 36.2 | 21.2 | > 50 | 
COc1cc(-c2noc(C3CC4(C3)CC(F)(F)C4)n2)cc(OC)c1OC | 5.6 | 28.5 | 5.2 | 
COc1cc(-c2noc(-c3ccccc3)n2)cc(OC)c1OC | > 50 | > 50 | > 50 | 
COc1cc(-c2noc(Cc3c[nH]c4ccccc34)n2)cc(OC)c1OC | 2.8 | > 50 | > 50 | 
CCc1ccc(-c2nc(-c3cc(OC)c(OC)c(OC)c3)no2)cc1 | > 50 | 31.3 | > 50 | 
Clc1ccc(-c2noc(Cc3c[nH]c4ccccc34)n2)cc1 | > 50 | 42.8 | 22.6 | 
COc1cc(-c2noc(-c3ccc(NC(=O)OC(C)(C)C)cc3)n2)cc(OC)c1OC | 2.2 | 9.2 | 1.6 | 
COc1ccccc1-c1nc(Cc2c[nH]c3ccccc23)no1 | 11.1 | 42.2 | 16.7 | 
COc1ccc(Br)c(-c2nc(Cc3c[nH]c4ccccc34)no2)c1 | 6.9 | 33.6 | 13.3 | 
CCc1ccc(-c2noc(Cc3c[nH]c4ccccc34)n2)cc1 | 13.9 | 24.4 | 7.5 | 
CCCCc1nc(Cc2c[nH]c3ccccc23)no1 | > 50 | > 50 | > 50 | 
COc1cc(-c2noc(C34CCC(N)(CC3)CC4)n2)cc(OC)c1OC | 4.1 | 25.8 | 4.8 | 
COc1cc(C(=O)O/N=C(\N)Cc2c[nH]c3ccccc23)cc(OC)c1OC | 6.8 | 10.1 | 11.9 | 

Source: ChEMBL document CHEMBL4382256, “Design and Synthesis of Marine Phidianidine Derivatives as Potential Immunosuppressive Agents” (J Med Chem, 2018)
